Results taken from ChEMBL document CHEMBL1157011, “8-Sulfonyl-substituted tetrahydro-1H-pyrido[4,3-b]indoles as 5-HT6 receptor antagonists” (Eur J Med Chem, 2010).

Legend:
[1] = molecular target: T1, 5-hydroxytryptamine receptor 6 (Homo sapiens, UniProt P50406); assay: Antagonist activity at human recombinant 5HT6 receptor expressed in HEK293 cells assessed as inhibition of serotonin-induced cAMP production by LANCE assay relative to serotonin; assay type: functional, cell-based
Summary of the method: (§1)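 HEK-293 cells with a tetracycline-inducible (T-Rex) human 5-HT6 receptor, grown in DMEM/10% FBS with blasticidin S and zeocin and induced with tetracycline the day before. Medium was swapped for HBSS with 1 mM MgCl2, 1 mM CaCl2, IBMX and 5 mM HEPES, pH 7.4. Compounds (0.1% DMSO) were added 15 min at RT, then 10 nM serotonin for 30 min. cAMP read by LANCE; 2 independent experiments in duplicate.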

[2] = molecular target: T1, 5-hydroxytryptamine receptor 6; assay: Antagonist activity at human recombinant 5HT6 receptor expressed in HEK293 cells assessed as inhibition of serotonin-induced cAMP production by LANCE assay; assay type: functional, cell-based; settings: read-out: IC50; summary of the method: as §1
[3] = molecular target: 5-hydroxytryptamine receptor 6 (Rattus norvegicus, UniProt P31388); assay: Binding affinity to rat recombinant 5HT6 receptor
Sequence of 5-hydroxytryptamine receptor 6 (Rattus norvegicus, UniProt P31388) (P31388 whole entry): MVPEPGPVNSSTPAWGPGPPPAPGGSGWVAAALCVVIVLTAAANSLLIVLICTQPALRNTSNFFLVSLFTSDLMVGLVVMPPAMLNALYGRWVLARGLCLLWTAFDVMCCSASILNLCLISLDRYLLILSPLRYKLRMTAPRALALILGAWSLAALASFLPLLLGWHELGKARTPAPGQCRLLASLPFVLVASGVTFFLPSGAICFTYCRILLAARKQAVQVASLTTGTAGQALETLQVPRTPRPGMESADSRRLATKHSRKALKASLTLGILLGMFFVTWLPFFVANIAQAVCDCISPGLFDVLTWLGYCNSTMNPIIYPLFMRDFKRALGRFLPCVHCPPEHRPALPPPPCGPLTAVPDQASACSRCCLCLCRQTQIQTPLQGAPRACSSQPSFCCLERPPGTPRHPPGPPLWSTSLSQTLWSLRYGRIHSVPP

[4] = molecular target: T2, 5-hydroxytryptamine receptor 2C (Homo sapiens, UniProt P28335); assay: Binding affinity to 5HT2C receptor by radioligand displacement assay
T2 sequence (P28335 whole entry): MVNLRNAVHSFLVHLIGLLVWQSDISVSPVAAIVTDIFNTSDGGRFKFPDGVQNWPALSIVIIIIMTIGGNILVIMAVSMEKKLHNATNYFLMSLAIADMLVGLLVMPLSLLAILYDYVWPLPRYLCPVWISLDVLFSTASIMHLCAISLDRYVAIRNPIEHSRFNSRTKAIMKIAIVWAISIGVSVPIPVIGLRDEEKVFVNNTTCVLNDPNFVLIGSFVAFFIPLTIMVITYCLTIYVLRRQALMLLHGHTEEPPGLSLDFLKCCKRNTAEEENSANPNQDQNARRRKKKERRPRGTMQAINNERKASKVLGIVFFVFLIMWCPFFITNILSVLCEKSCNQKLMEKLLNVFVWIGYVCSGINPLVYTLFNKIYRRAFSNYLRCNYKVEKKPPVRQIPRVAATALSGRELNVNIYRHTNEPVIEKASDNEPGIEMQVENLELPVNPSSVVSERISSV
Summary of the method: (§2)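 Competitive displacement of the corresponding radioligand, run by an outside contract lab under its internal protocols. Data from one representative experiment in duplicate.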

[5] = molecular target: T1, 5-hydroxytryptamine receptor 6; assay: Binding affinity to human recombinant 5HT6 receptor
[6] = molecular target: T1, 5-hydroxytryptamine receptor 6; assay: Binding affinity to human recombinant 5HT6 receptor by radioligand displacement assay; summary of the method: as §2
[7] = molecular target: T3, 5-hydroxytryptamine receptor 1A (Homo sapiens, UniProt P08908); assay: Binding affinity to 5HT1A receptor by radioligand displacement assay
T3 sequence (P08908 whole entry): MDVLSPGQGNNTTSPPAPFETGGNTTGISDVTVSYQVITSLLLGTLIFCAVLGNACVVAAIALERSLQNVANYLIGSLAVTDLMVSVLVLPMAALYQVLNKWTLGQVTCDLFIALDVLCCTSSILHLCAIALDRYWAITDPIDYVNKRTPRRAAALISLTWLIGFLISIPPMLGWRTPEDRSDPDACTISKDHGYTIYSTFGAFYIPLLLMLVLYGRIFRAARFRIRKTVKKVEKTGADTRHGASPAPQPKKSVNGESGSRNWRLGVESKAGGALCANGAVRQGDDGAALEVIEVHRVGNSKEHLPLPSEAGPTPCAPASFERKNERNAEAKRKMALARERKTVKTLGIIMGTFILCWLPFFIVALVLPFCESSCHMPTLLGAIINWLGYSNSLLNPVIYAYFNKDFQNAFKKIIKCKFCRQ

[8] = molecular target: 5-hydroxytryptamine receptor 7 (Homo sapiens, UniProt P34969); assay: Binding affinity to 5HT7 receptor by radioligand displacement assay; summary of the method: as §2
Sequence of 5-hydroxytryptamine receptor 7 (P34969 whole entry): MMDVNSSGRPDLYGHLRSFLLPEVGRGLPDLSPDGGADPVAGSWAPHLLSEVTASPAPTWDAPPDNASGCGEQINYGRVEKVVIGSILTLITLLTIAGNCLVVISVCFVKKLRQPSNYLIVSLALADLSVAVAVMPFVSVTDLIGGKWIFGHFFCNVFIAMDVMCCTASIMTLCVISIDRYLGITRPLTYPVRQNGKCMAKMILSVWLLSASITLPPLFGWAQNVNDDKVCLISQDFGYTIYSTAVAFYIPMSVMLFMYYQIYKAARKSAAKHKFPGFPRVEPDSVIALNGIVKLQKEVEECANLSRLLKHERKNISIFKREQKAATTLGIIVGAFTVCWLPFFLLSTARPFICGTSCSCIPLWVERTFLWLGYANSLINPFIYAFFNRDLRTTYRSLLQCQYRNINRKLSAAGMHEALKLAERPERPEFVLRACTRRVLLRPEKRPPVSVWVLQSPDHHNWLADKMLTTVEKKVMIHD

T1 sequence (P50406 whole entry): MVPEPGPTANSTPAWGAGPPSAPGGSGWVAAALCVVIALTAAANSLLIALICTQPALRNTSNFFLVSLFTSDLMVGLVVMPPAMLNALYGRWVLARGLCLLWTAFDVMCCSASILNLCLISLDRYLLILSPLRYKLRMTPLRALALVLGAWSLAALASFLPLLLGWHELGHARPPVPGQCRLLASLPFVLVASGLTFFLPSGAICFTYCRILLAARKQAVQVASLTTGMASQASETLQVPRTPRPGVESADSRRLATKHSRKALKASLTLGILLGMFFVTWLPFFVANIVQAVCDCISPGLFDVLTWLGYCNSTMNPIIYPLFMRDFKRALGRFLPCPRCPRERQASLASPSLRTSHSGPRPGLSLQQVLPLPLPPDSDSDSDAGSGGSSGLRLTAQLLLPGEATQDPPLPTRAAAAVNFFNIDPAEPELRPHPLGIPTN

Imax [1]	IC50 [2]	SMILES	other results
100%	3.9 µM	O=S(=O)(Nc1cccc(F)c1)c1ccc2[nH]c3c(c2c1)CN(Cc1ccccc1)CC3	
100%	26 µM	CN1CCc2[nH]c3ccc(S(=O)(=O)N(C)C)cc3c2C1	
100%		Cc1ccc2c(c1)c1c(n2CCc2ccc(C)nc2)CCN(C)C1 [LATREPIRDINE]	Ki [3]: 119 nM; Ki [4]: 76 nM; Ki [5]: 26 nM; Ki [6]: 34 nM; Ki [7]: > 100 nM; Ki [8]: 8 nM

More lines, now with the values behind:

SMILES	Imax [1]	IC50 [2]	other results
CN1CCc2[nH]c3ccc(S(=O)(=O)c4cccc(F)c4)cc3c2C1	100%		
CN1CCN(S(=O)(=O)c2ccc3[nH]c4c(c3c2)CN(C)CC4)CC1	100%		
